pKi: −log10 of the molar value.
What was measured:
[1] = molecular target: Prothrombin (Homo sapiens, UniProt P00734); assay: In vitro for inhibition of human thrombin
[2] = molecular target: Coagulation factor X (Homo sapiens, UniProt P00742); assay: Tested in vitro for inhibition of human Coagulation factor X
[3] = molecular target: Serine protease 1 (Homo sapiens, UniProt P07477); assay: Tested in vitro for inhibition of human trypsin
[4] = molecular target: T1, Coagulation factor X (Oryctolagus cuniculus, UniProt O19045); assay: Tested in vitro for inhibition of rabbit Coagulation factor X
T1 sequence (O19045 whole entry): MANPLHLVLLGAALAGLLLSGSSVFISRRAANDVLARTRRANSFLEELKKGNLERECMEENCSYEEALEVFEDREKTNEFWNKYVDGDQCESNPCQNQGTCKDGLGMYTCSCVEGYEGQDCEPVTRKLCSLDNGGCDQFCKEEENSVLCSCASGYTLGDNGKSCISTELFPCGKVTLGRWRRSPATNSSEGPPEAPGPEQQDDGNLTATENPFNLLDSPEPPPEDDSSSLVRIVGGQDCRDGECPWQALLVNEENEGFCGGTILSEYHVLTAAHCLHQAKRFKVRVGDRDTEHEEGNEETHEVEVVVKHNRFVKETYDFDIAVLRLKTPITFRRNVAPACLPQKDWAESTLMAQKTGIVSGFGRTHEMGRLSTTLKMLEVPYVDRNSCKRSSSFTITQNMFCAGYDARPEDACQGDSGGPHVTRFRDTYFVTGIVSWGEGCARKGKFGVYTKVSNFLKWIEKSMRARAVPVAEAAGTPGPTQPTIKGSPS

[5] = organism: Oryctolagus cuniculus; assay: Tested for inhibition of thrombus formation in rabbit model of arteriovenous shunt thrombosis; format: functional
Summary of the method: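 Rabbit arteriovenous shunt: a Tygon shunt containing a silk thread is connected to the femoral artery and vein to induce a thrombus. The thrombus is recovered and weighed after 40 min.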

[6] = organism: Homo sapiens; assay: human activated partial thromboplastin time (APTT); format: functional
[7] = Tested in vitro for rabbit activated partial thromboplastin time (APTT) by clotting assay; format: functional, Oryctolagus cuniculus
[8] = in vivo; conditions: dog, iv
[9] = in vivo; conditions: dog, iv; remark: listed apart in the source
[10] = human, plasma
[11] = in vivo; conditions: dog, iv; remark: listed apart in the source
[12] = molecular target: Urokinase-type plasminogen activator (Homo sapiens, UniProt P00749); assay: Tested in vitro for inhibition of human Urokinase-type plasminogen activator
[13] = in vivo; conditions: dog
[14] = in vivo; conditions: dog; remark: listed apart in the source
[15] = in vivo; conditions: dog; remark: listed apart in the source
[16] = in vivo; conditions: dog; remark: listed apart in the source

Sequence of Coagulation factor X (Homo sapiens, UniProt P00742) (P00742 41-179 limits assumed): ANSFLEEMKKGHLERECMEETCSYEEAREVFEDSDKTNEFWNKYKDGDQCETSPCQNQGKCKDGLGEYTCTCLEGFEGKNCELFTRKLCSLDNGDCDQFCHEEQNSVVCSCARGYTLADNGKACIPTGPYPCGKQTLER
Sequence of Coagulation factor X (Homo sapiens, UniProt P00742) (P00742 235-488 limits assumed): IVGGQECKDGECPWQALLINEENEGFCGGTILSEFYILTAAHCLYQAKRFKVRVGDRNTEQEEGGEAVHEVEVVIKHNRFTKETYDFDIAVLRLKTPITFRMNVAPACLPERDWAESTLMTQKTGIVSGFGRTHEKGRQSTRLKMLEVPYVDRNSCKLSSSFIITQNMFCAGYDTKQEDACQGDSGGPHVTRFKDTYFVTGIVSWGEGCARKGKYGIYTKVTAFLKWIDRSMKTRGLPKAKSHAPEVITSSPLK
Sequence of Serine protease 1 (P07477 whole entry): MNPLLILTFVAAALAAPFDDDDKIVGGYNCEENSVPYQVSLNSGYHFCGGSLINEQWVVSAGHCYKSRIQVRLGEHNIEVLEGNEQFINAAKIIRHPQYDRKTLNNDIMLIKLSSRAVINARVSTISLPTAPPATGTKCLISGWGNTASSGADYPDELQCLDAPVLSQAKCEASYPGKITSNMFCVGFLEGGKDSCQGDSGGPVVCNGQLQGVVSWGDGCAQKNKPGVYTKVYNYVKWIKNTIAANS

Row | SMILES | pKi [1] | pKi [2] | pKi [3] | IC2x [6] [µM] | further results
1 | COc1cccc(-n2nc(C)cc2C(=O)Nc2ccc(-c3ccccc3S(N)(=O)=O)cc2)c1 | < 4.68 | 6.96 | < 5.82 |  | 
2 | CC(C)NCc1ccccc1-n1nc(C(F)(F)F)cc1C(=O)Nc1ccc(-c2ccccc2S(C)(=O)=O)cc1F | < 4.68 | 7.42 | < 5.60 |  | 
3 | CS(=O)(=O)c1ccccc1-c1ccc(NC(=O)c2cc(C(F)(F)F)nn2-c2ccccc2CN)c(F)c1 | 5.82 | 9.34 | < 5.60 | 26 | pKi [4]: 8.37; ID50 [5]: 3.2 µM/h/kg; IC2x [7]: 6.6 µM
4 | COc1ccc(-n2nc(C(F)(F)F)cc2C(=O)Nc2ccc(-c3ccccc3S(C)(=O)=O)cc2F)c(CN)c1 | 5.19 | 9.27 | < 5.80 | 2.4 | ID50 [5]: 5.5 µM/h/kg; half-life [8]: 2.84 h; Vd [9]: 5.4 L/kg; Bound [10]: 98%; IC2x [7]: 3.4 µM; clearance [11]: 1.51 L/h/kg
5 | COc1ccccc1-n1nc(C)cc1C(=O)Nc1ccc(-c2ccccc2S(N)(=O)=O)cc1 | < 4.68 | < 4.52 | < 5.82 |  | 
6 | CS(=O)(=O)c1ccccc1-c1ccc(NC(=O)c2cc(C(F)(F)F)nn2-c2ccccc2CCCN)c(F)c1 | < 4.68 | 6.22 |  |  | 
7 | CS(=O)(=O)c1ccccc1-c1ccc(NC(=O)c2cc(C(F)(F)F)nn2-c2cccc(CN)c2)c(F)c1.Cl |  |  |  |  | ID50 [5]: 1.1 µM/h/kg; pKi [12]: < 4.72; IC2x [7]: 1.7 µM
8 | COc1ccc(-n2nc(C(F)(F)F)cc2C(=O)Nc2ccc(-c3ccccc3S(N)(=O)=O)cc2F)c(CN)c1 | 4.82 | 9.06 | < 5.80 | 6.4 | ID50 [5]: 3.4 µM/h/kg; IC2x [7]: 4.4 µM
9 | COc1ccc(-n2nc(C(F)(F)F)cc2C(=O)Nc2ccc(-c3ccccc3S(N)(=O)=O)cn2)cc1 | < 4.68 | 8.55 | < 5.80 | 18.8 | clearance [13]: 0.12 L/h/kg; Vd [14]: 1.8 L/kg; Cmax [15]: 0.73 µM; half-life [16]: 6 h
10 | Cc1cc(C(=O)Nc2ccc(-c3ccccc3S(N)(=O)=O)cc2)n(-c2ccccc2)n1 |  |  | < 5.82 |  | 
11 | COc1ccc(-n2nc(C)cc2C(=O)Nc2ccc(-c3ccccc3S(N)(=O)=O)cc2)c(CN)c1 | < 4.68 | 8.42 | < 5.80 | 12 | 
12 | COc1ccc(-n2nc(C)cc2C(=O)Nc2ccc(-c3ccccc3S(N)(=O)=O)cc2)cc1CN | < 4.89 | 6.57 |  |  | 
13 | Cc1cc(C(=O)Nc2ccc(-c3ccccc3S(N)(=O)=O)cc2)n(-c2cccc(O)c2)n1 | < 4.68 | 6.79 | < 5.82 |  | 
14 | COc1ccc(-n2nc(C)cc2C(=O)Nc2ccc(-c3ccccc3S(N)(=O)=O)cc2F)cc1 | < 4.68 | 8.28 | < 5.82 |  | 
15 | COc1ccc(-n2nc(C(F)(F)F)cc2C(=O)Nc2ccc(-c3ccccc3S(C)(=O)=O)cc2F)cc1 | < 4.68 | 8.44 | < 5.60 | 64.9 | 
16 | CS(=O)(=O)c1ccccc1-c1ccc(NC(=O)c2cc(C(F)(F)F)nn2-c2ccccc2CCN)c(F)c1 | < 4.68 | 6.96 | < 5.60 |  | 

Source: ChEMBL document CHEMBL1145914 (J Med Chem, 2003)
